From ChEMBL document CHEMBL1150387, “Development and experimental validation of a docking strategy for the generation of kinase-targeted libraries” (J Med Chem, 2008) come the findings set out here.

Experiment [1] has as its target Rho-associated protein kinase 2 (Homo sapiens) (UniProt O75116). As to the kind of experiment: Inhibition of ROCK2 at 10 uM by HTRF assay relative to control. The procedure, abridged:
(§1)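 HTRF kinase assay, one panel of kinases. Inhibitor stock 50 µM in 100% DMSO; tested at 10 µM. ATP and substrate at final levels near Km. Final buffer: 50 mM Hepes/NaOH pH 7.4, 40 µM Na3VO4, 0.005% Tween-20, 1 mM DTT, MnCl2 or MgCl2 at kinase-dependent levels. Started by adding ATP/substrate. Reaction run at room temperature, time varied by kinase. Detection mix in 50 mM Hepes pH 7.4, 0.1% BSA, 150 mM KF, incubated ≥1 h at room temperature. Activity expressed as % of uninhibited control; n=2.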

The target of experiment [2] is 3-phosphoinositide-dependent protein kinase 1 (Homo sapiens) (UniProt O15530). As to the kind of experiment: Inhibition of PDK1 at 10 uM by HTRF assay relative to control. In general terms: TR-FRET usually uses a lanthanide donor and a delayed reading to cut background.
Experiment [3] concerns the target Cyclin-dependent kinase 1 (Homo sapiens) (UniProt P06493). Nature of the experiment: Inhibition of CDK1 at 10 uM by HTRF assay relative to control. Summed up: as §1
Experiment [4] addresses MAP kinase-activated protein kinase 2 (Homo sapiens) (UniProt P49137). As to the kind of experiment: Inhibition of MAPKAPK2 at 10 uM by HTRF assay relative to control. The procedure, abridged:
as §1

Experiment [5] addresses Tyrosine-protein kinase Lck (Homo sapiens) (UniProt P06239). Nature of the experiment: Inhibition of Lck at 10 uM by HTRF assay relative to control. The procedure, abridged:
as §1

Experiment [6] has as its target Calcium/calmodulin-dependent protein kinase type II subunit alpha (Homo sapiens) (UniProt Q9UQM7). As to the kind of experiment: Inhibition of CaMK2alpha at 10 uM by HTRF assay relative to control. The procedure, abridged: as §1
Experiment [7] has as its target Fibroblast growth factor receptor 1 (Homo sapiens) (UniProt P11362). As to the kind of experiment: Inhibition of FGFR1 at 10 uM by HTRF assay relative to control. The procedure, abridged: as §1
For experiment [8], the target named is Mitogen-activated protein kinase 8 (Homo sapiens) (UniProt P45983). Nature of the experiment: Inhibition of JNK1 at 10 uM by HTRF assay relative to control. The procedure, abridged: as §1
Experiment [9] has as its target High affinity nerve growth factor receptor (Homo sapiens) (UniProt P04629). Nature of the experiment: Inhibition of TrkA at 10 uM by HTRF assay relative to control. The procedure, abridged:
as §1

Experiment [10] concerns the target T1, Inhibitor of nuclear factor kappa-B kinase subunit beta (Homo sapiens) (UniProt O14920).
T1 sequence (whole entry): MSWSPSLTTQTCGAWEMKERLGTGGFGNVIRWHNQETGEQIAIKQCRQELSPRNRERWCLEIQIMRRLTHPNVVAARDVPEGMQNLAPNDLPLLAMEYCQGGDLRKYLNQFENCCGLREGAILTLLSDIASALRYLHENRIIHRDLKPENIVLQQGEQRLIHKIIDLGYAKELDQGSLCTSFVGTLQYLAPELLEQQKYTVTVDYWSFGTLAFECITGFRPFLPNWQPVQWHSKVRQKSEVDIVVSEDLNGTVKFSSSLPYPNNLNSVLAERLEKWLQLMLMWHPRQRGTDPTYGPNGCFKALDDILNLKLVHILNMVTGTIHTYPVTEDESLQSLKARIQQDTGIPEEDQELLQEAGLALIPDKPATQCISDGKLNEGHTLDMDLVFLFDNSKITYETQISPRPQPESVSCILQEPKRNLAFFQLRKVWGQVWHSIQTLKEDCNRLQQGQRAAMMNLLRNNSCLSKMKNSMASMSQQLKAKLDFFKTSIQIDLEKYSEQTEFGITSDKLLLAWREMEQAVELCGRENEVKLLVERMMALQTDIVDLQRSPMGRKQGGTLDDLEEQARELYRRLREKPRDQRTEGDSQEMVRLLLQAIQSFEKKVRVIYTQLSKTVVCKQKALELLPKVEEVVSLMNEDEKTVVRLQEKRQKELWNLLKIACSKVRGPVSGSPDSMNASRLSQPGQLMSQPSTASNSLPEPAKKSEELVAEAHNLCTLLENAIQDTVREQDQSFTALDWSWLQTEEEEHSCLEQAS
Nature of the experiment: Inhibition of IKK-beta at 10 uM by HTRF assay relative to control. Summed up: as §1

A short description of experiment [11]: Inhibition of AMPKalpha at 10 uM by HTRF assay relative to control. The procedure, abridged:
as §1

Experiment [12] deals with Protein kinase C gamma type (Homo sapiens) (UniProt P05129). As to the kind of experiment: Inhibition of PKCgamma at 10 uM by HTRF assay relative to control. Summed up:
as §1

Experiment [13] concerns the target Platelet-derived growth factor receptor beta (Homo sapiens) (UniProt P09619). As to the kind of experiment: Inhibition of PDGFRbeta at 10 uM by HTRF assay relative to control. Summed up: as §1
Experiment [14] deals with Ribosomal protein S6 kinase beta-1 (Homo sapiens) (UniProt P23443). As to the kind of experiment: Inhibition of p70S6K at 10 uM by HTRF assay relative to control. The procedure, abridged: as §1
The target in experiment [15] is Insulin-like growth factor 1 receptor (Homo sapiens) (UniProt P08069). As to the kind of experiment: Inhibition of IGF1R at 10 uM by HTRF assay relative to control. The procedure, abridged: as §1
Experiment [16] has as its target Protein kinase C alpha type (Homo sapiens) (UniProt P17252). Nature of the experiment: Inhibition of PKCalpha at 10 uM by HTRF assay relative to control. The procedure, abridged:
as §1

In experiment [17] the target is Tyrosine-protein kinase Fes/Fps (Homo sapiens) (UniProt P07332). As to the kind of experiment: Inhibition of FES at 10 uM by HTRF assay relative to control. The procedure, abridged: as §1
The target in experiment [18] is Ribosomal protein S6 kinase alpha-3 (Homo sapiens) (UniProt P51812). Nature of the experiment: Inhibition of RSK2 at 10 uM by HTRF assay relative to control. The procedure, abridged: as §1
Experiment [19] addresses T2, Serine/threonine-protein kinase Chk1 (Homo sapiens) (UniProt O14757).
T2 sequence (whole entry): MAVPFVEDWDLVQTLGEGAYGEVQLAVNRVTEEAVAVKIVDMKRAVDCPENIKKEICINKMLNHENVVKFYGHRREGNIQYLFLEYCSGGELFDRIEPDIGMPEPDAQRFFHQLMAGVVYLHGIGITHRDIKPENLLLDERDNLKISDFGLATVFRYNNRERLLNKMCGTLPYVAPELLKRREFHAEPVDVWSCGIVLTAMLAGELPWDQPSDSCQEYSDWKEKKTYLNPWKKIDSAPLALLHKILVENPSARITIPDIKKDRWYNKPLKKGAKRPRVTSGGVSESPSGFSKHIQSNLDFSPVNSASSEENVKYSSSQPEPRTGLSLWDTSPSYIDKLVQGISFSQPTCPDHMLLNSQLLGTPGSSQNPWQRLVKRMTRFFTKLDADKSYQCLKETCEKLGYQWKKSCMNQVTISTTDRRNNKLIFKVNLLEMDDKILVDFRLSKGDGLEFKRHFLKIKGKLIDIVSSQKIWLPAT
As to the kind of experiment: Inhibition of CHK1 at 10 uM by HTRF assay relative to control. Summed up:
as §1

The target in experiment [20] is Serine/threonine-protein kinase Chk2 (Homo sapiens) (UniProt O96017). As to the kind of experiment: Inhibition of CHK2 at 10 uM by HTRF assay relative to control. Summed up: as §1
Sequence of Serine/threonine-protein kinase Chk2 (Homo sapiens) (O96017 whole entry): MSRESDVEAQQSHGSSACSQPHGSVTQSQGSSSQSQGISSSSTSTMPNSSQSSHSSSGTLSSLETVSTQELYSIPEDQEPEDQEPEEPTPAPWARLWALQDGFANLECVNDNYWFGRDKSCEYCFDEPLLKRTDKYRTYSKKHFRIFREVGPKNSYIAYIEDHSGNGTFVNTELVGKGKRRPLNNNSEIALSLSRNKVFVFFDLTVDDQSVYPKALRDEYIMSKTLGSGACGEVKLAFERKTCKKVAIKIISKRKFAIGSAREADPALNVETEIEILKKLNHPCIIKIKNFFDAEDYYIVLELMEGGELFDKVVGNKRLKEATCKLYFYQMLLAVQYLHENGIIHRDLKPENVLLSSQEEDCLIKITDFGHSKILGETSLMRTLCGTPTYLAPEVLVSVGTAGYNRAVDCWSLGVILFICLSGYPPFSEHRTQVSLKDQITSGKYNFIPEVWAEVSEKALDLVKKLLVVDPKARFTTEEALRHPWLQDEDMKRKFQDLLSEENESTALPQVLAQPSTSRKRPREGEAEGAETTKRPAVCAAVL

Sequence of Mitogen-activated protein kinase 8 (Homo sapiens) (P45983 whole entry): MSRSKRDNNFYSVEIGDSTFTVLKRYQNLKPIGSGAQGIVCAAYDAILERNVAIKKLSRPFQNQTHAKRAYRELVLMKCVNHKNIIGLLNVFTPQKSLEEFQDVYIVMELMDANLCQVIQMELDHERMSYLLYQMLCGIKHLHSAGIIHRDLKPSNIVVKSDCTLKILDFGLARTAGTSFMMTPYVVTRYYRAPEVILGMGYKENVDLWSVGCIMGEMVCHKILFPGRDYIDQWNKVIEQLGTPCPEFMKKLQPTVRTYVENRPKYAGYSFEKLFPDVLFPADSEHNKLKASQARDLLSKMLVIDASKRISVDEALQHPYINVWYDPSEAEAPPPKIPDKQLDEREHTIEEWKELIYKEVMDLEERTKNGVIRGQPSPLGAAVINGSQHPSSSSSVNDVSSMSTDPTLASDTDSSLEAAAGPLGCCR
Sequence of Insulin-like growth factor 1 receptor (Homo sapiens) (P08069 31-736 limits assumed): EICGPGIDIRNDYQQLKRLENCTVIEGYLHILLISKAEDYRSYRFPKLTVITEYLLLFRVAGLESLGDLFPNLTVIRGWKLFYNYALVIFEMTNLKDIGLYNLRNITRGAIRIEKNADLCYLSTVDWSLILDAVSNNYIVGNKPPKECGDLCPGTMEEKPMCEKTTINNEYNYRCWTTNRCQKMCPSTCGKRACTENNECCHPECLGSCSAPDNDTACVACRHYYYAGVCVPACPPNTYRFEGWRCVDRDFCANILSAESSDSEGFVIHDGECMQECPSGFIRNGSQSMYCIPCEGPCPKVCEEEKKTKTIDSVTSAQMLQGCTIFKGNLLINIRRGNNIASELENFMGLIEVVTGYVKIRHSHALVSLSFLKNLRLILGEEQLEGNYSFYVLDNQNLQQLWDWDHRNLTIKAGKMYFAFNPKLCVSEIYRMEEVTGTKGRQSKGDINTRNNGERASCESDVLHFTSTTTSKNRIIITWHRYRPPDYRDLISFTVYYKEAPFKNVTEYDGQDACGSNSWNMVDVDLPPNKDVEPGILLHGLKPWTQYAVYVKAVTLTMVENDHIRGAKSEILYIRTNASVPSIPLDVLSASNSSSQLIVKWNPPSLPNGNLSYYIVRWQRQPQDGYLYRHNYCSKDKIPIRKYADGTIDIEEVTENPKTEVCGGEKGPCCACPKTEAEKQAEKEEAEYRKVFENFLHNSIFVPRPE
Sequence of Insulin-like growth factor 1 receptor (Homo sapiens) (P08069 741-1367 limits assumed): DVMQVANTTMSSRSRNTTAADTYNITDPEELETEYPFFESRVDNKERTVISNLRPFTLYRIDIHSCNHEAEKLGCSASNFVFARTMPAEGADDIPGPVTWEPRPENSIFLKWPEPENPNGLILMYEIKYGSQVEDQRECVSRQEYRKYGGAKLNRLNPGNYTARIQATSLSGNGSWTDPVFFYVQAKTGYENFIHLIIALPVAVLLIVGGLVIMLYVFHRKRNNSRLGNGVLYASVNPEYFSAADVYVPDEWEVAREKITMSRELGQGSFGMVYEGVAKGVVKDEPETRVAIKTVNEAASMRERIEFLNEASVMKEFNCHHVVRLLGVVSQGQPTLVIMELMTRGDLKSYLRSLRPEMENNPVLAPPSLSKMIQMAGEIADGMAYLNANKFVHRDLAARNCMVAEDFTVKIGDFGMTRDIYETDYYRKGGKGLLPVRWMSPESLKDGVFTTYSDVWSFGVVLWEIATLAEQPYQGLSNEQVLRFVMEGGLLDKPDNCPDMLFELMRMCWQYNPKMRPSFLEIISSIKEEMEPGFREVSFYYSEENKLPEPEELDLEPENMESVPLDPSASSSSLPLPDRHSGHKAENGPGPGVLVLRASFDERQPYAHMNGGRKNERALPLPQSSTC
Sequence of High affinity nerve growth factor receptor (Homo sapiens) (P04629 33-796 limits assumed): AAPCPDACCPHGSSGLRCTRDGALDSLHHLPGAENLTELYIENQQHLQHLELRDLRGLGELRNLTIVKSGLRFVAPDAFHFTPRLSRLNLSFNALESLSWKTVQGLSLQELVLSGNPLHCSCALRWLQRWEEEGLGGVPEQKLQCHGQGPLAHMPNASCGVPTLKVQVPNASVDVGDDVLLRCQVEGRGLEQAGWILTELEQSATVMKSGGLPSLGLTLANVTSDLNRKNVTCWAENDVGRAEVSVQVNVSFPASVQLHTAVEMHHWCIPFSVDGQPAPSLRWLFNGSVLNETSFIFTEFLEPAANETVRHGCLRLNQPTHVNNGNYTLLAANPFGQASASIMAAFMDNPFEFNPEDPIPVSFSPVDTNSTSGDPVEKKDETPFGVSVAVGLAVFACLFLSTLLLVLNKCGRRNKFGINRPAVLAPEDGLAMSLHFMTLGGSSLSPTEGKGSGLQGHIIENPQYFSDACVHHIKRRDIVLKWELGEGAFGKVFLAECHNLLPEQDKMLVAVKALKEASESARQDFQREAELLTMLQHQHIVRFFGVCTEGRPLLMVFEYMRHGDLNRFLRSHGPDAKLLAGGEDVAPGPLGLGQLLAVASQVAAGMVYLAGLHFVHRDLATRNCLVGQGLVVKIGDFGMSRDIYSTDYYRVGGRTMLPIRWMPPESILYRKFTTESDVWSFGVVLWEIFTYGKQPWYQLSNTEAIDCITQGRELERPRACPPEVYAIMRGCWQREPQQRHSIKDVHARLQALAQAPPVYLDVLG
Sequence of Platelet-derived growth factor receptor beta (Homo sapiens) (P09619 whole entry): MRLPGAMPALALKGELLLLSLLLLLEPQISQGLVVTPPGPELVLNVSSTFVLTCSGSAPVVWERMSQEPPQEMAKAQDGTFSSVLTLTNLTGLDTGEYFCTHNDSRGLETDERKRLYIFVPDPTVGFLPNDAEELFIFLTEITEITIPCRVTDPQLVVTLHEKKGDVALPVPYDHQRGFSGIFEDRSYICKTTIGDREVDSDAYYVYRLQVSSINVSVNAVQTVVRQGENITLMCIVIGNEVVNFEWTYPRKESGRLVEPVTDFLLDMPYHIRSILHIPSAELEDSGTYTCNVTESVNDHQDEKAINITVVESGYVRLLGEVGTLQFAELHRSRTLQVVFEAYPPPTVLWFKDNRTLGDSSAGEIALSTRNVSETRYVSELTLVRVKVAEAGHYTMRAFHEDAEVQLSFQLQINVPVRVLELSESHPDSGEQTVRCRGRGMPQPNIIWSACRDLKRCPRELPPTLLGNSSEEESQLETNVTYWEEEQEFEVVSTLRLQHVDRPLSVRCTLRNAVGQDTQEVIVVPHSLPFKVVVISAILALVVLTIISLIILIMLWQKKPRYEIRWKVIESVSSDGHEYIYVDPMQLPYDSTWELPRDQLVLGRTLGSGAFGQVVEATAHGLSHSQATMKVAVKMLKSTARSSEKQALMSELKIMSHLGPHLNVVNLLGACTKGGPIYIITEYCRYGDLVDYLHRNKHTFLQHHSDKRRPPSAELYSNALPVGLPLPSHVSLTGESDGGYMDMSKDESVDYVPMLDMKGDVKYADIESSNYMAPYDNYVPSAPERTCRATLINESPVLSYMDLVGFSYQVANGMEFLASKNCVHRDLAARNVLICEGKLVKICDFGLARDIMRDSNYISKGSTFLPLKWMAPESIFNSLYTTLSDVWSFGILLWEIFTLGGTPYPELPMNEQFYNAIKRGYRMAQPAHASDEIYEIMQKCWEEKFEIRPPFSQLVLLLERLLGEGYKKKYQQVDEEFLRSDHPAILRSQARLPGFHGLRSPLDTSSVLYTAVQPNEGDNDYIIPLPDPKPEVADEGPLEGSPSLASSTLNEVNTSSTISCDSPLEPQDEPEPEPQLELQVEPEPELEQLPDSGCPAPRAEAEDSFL
Sequence of Tyrosine-protein kinase Lck (Homo sapiens) (P06239 2-509 limits assumed): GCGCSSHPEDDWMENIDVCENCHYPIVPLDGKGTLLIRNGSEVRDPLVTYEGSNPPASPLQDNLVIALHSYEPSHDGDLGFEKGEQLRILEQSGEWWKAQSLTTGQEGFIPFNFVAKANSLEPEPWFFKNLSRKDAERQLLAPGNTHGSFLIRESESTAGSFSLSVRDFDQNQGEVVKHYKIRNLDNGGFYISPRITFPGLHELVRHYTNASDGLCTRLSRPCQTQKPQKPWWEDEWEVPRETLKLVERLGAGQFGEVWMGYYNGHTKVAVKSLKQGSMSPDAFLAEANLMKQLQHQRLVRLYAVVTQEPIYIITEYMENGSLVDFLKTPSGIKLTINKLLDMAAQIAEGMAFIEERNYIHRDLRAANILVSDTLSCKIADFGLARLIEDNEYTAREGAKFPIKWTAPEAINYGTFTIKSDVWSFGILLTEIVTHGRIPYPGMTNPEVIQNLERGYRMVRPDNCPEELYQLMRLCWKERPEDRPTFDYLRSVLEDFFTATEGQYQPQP
Sequence of Cyclin-dependent kinase 1 (Homo sapiens) (P06493 whole entry, looked up): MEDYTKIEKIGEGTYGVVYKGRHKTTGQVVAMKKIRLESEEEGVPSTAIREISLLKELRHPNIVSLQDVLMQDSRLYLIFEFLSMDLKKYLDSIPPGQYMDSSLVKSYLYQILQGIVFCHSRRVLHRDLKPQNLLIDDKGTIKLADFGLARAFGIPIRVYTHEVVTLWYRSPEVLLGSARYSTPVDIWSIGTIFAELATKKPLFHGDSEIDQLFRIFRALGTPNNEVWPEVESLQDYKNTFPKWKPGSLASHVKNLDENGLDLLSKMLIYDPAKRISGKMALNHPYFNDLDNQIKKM

On to `CN(C)CC(C)(C)CNC(=O)C1CCN(c2cc(N3CCOCC3)nc(N)n2)CC1`, for which the inhibition in [1], in experiment [2], in [3], in experiment [4], in experiment [5] and in experiment [6] was 0% in each case. In addition, the inhibition in experiment [7] was 21%; in experiment [8] it was 0%; in experiment [9], 7%; in experiment [10] it was 6%; in [11], 11%; in experiment [12] it was 3%. The inhibition in [13] amounted to 6%; in experiment [14], 6%; in experiment [15], 0%; in experiment [16] it was 0%; in experiment [17], 3%; in experiment [18], 0%. In addition, the figures for the inhibition in [19] and in experiment [20] were 8% and 2%, respectively.
For `Cc1cccc(Nc2nccc(Nc3cccc(C(=O)N(C)CCc4ccccn4)c3)n2)c1`, the inhibition in experiment [1] turned out to be 5%; in experiment [2], 8%; in [3], 1%; in experiment [4], 0%; in [5], 45%; in [6], 0%. The inhibition in experiment [7] was found to be 82%; in experiment [8], 49%; in experiment [9], 60%; in [10], 9%; in [11] it was 17%; in experiment [12], 14%. Moreover, the inhibition in experiment [13] was found to be 93%; in experiment [14], 9%; in [15], 87%; in experiment [16], 0%; in experiment [17], 75%; in experiment [18], 57%. For the same compound, the inhibition in experiment [19] is 5%; in experiment [20], 0%.
For the compound `O=C(NCc1ccncc1)c1cccc(Nc2cc(Nc3cccc(Br)c3)ncn2)c1`, the inhibition stood at 13% in [1]; 4% in experiment [2]; 1% in experiment [3]; 0% in experiment [4]; 32% in experiment [5]; 0% in [6]. Further, the inhibition was 0% in experiment [7]; 28% in experiment [8]; 8% in experiment [9]; 4% in [10]; 11% in [11]; 0% in experiment [12]. Further, the inhibition in [13] was 26%; in experiment [14], 16%; in experiment [15], 5%; in experiment [16], 2%; in experiment [17] it was 17%; in experiment [18], 5%. Moreover, the inhibition in experiment [19] worked out at 4%; in [20], 0%.
For `Cc1cccc(Oc2ccnc(N3CCN(C(=O)c4c(C)noc4C)CC3)n2)c1`, the inhibition in [1], in experiment [2], in experiment [3], in experiment [4], in experiment [5] and in experiment [6] was 0% each time. Further, the inhibition in experiment [7] came to 5%; in experiment [8] it was 13%; in [9], 8%; in [10] it was 3%; in experiment [11] it was 6%; in experiment [12] it was 3%. The inhibition in experiment [13] was found to be 5%; in [14] it was 5%; in experiment [15] it was 0%; in experiment [16], 0%; in experiment [17] it was 7%; in [18], 0%. Besides, the inhibition in experiment [19] and in experiment [20] was 3% each time.
As for `COc1cccc(Nc2cc(Nc3cccc(C(=O)NCCCn4ccnc4)c3)nc(N)n2)c1`, the inhibition is 12% in experiment [1]; 1% in [2]; 2% in [3]; 0% in [4]; 0% in experiment [5]; 0% in [6]. The inhibition in experiment [7] came out at 6%; in experiment [8], 71%; in experiment [9], 7%; in experiment [10] it was 4%; in experiment [11], 8%; in [12], 0%. Further, the inhibition in [13] turned out to be 7%; in experiment [14] it was 14%; in experiment [15] it was 8%; in [16], 2%; in experiment [17], 18%; in experiment [18], 0%. Further, the inhibition in experiment [19] is 5%; in [20] it was 3%.
Take `O=C(NCc1cccnc1)c1cccc(-c2ccc(Nc3ccc4ncsc4c3)nn2)c1`: the inhibition in [1] came out at 93%; in experiment [2] it was 4%; in experiment [3], 0%; in experiment [4] it was 6%; in experiment [5], 42%; in experiment [6], 0%. Further, the inhibition was 49% in [7]; 55% in experiment [8]; 0% in [9]; 52% in experiment [10]; 54% in experiment [11]; 28% in experiment [12]. In addition, the inhibition in experiment [13] was determined as 85%; in experiment [14], 79%; in experiment [15], 32%; in experiment [16], 0%; in experiment [17], 18%; in experiment [18], 62%. The inhibition in experiment [19] came to 6%; in experiment [20], 28%.
As to `Cc1cccc(CN2CCN(c3cc(N(C)c4cccc(C)c4)ncn3)CC2)c1`, the inhibition in [1] is 1%; in experiment [2] it was 3%; in experiment [3], 0%; in experiment [4], 0%; in [5] it was 0%; in [6], 0%. The inhibition in experiment [7] is 5%; in experiment [8] it was 9%; in experiment [9], 4%; in [10], 1%; in experiment [11] it was 4%; in [12], 2%. The inhibition in experiment [13] was determined as 6%; in [14], 10%; in experiment [15], 0%; in [16], 3%; in experiment [17], 4%; in [18] it was 0%. Also, the inhibition in experiment [19] is 0%; in experiment [20] it was 2%.
Consider `O=C(C1CCN(c2nccc(Nc3ccccc3)n2)CC1)N1CC[C@@H](O)C1`, for which the inhibition in [1] worked out at 0%; in [2] it was 2%; in experiment [3] it was 0%; in experiment [4], 4%; in [5], 0%; in [6], 0%. The inhibition in experiment [7] was found to be 4%; in [8] it was 0%; in [9] it was 12%; in [11], 7%; in experiment [12], 5%; in experiment [13] it was 6%. Also, the inhibition was found to be 10% in [14]; 0% in [15]; 0% in experiment [16]; 2% in experiment [17]; 0% in [18]; 4% in experiment [19]. Also, the inhibition in experiment [20] is 0%.

The term inhibition denotes the relative decrease from the control value, in per cent.
